# Assay outcomes: PubChem BioAssay, Johns Hopkins Ion Channel Center
# In the library only some 3.5% were active in any assay of this set; here they are far more common.
# MrgX1 PAM: positive allosteric modulators of MrgX1, primary screen, HEK293 cells, Fluo-4 calcium flux. Mas-related G-protein coupled receptor member X1 (Homo sapiens), Q96LB2. FDSS; stronger effect = higher value. B-score at 10 µM. hit rate 0.63% among 310,000. AID 588675, 2011;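 active = plate-corrected calcium response at least 3 library SD above typical, normal starting fluorescence, not activating the receptor alone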;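 also: compound read alongside a low EC10 to EC30 dose of BAM8-22 agonist; peak minus trough fluorescence over baseline measured at the second addition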
# Target sequence (Q96LB2 whole entry, looked up): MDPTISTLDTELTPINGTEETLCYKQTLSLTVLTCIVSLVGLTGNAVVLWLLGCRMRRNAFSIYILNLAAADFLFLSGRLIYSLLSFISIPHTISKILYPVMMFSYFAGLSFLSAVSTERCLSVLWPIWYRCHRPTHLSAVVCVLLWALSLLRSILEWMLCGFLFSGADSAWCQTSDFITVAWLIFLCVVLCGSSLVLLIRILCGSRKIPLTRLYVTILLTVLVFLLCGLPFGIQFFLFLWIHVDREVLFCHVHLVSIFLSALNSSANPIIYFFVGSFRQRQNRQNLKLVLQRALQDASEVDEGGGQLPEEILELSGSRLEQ
# RGS4 block: RGS4 inhibitors, primary screen, cell-based, HEK293 M3R inducible RGS4, calcium flux | Regulator of G-protein signaling 4 (Homo sapiens), P49798 | Fluo-4 calcium flux; stronger effect = higher value; triggered by carbachol at its EC20 | B-score at 10 µM | hit rate 0.45% among 310,000;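 active = B-score, a plate-corrected calcium signal, over three deviations above library mean, with baseline fluorescence within five deviations of library mean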;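 also: RGS4 expression induced by doxycycline in cells with stable M3 receptor; B-score is computed from the integrated fluorescence ratio over baseline after carbachol; higher B-score means a larger calcium signal and so more RGS4 inhibition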
# Target sequence (P49798 whole entry, looked up): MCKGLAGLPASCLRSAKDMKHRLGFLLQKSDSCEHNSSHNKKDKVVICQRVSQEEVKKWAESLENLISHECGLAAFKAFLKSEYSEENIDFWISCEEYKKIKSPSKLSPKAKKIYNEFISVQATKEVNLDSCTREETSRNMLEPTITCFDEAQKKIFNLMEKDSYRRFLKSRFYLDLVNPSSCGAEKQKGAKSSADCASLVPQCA
# MrgX1 ag: agonists of human MrgX1 receptor, primary screen, HEK293 cells, Fluo-4 calcium flux; Fluo-4 calcium fluorescence, agonist mode; stronger effect = higher value; AID 588627, 2011; B-score at 10 µM; hit rate 0.44% among 310,000;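 active = calcium response B-score plate-corrected fluorescence ratio at least 3 library SD, with starting fluorescence B-score inside 5 SD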
#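 Material: MrgX1-expressing HEK293 cells; input: 15,000 cells per well; doses: test compound given as first of three sequential additions; schedule: overnight plating before 1 h dye loading; technique: Fluo-4 NW calcium-flux fluorescence, kinetic read; evaluation: baseline-normalised fluorescence change ratio, B-scored; control set: plate-wise positive and negative controls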
# RGS4 pot: RGS4 potentiators or activators, primary screen, cell-based, HEK293 M3R inducible RGS4, calcium flux; carbachol calcium flux Fluo4; stronger effect = lower value; hit rate 0.92% among 310,000; B-score at 10 µM; AID 463111, 2010;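 active = B-score of the integrated calcium signal more than 4 SD below the library mean, with starting fluorescence not abnormally high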;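 also: negative B-score means reduced calcium response which marks RGS4 activation or potentiation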
#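 System: HEK293 FlpIn-TREx cells, stable M3R, doxycycline-inducible RGS4. Timing: overnight RGS4 induction, 30 min dye load 37 °C, 20 min compound RT. Also added: carbachol, ECmax concentration. Measured by: Fluo4 fluorescence kinetic imaging of calcium. Evaluation: integrated calcium ratio converted to B score.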
# MrgX1 antagonist: antagonists of human MrgX1 receptor, primary screen, HEK293 cells, Fluo-4 calcium flux; Mas-related G-protein coupled receptor member X1 (Homo sapiens), Q96LB2; BAM8-22 antagonism; stronger effect = lower value; B-score at 10 µM; hit rate 1.3% among 310,000;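 active = calcium-response B-score plate-corrected more than 3 library SD below zero, starting fluorescence within 5 deviations, no agonist response on first addition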;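 also: peak minus trough fluorescence over baseline after final BAM8-22 challenge near maximal dose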
# MrgX1 antag conf: MrgX1 receptor antagonists, duplicate retest, confirmation, HEK293 cells, Fluo-4 calcium flux. shares compounds with MrgX1 antagonist. BAM8-22 calcium flux; stronger effect = lower value. remaining BAM8-22 calcium response % of control (stronger effect = lower value), % at 10 µM. hit rate 19% among 2,300. AID 602420, 2012;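 active = remaining agonist calcium response no higher than 100% minus 3 SD of agonist-only control wells, with starting fluorescence near control levels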;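 also: agonist BAM8-22 given at a near maximal EC90 to ECmax level; peak minus minimum fluorescence divided by baseline after agonist addition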
# HEK293 Ca flux: nonspecific calcium signal in parental HEK293, confirmation, counter-screen for MrgX1 antagonist project, parental HEK293 cells, Fluo-4 calcium flux; shares compounds with MrgX1 antagonist; Fluo-4 calcium fluorescence, FDSS; fluorescence ratio F(max-min)/F0 at 10 µM; hit rate 2% among 4,000;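 active = duplicate-averaged calcium fluorescence ratio at least three times the standard deviation of buffer wells, a nonspecific response in parental cells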
# HEK293 Ca counter: calcium response in parental HEK293 cells, primary screen, counter-screen for MrgX1 allosteric activator project, cell-based, Fluo-4 calcium flux, duplicate. shares compounds with MrgX1 antagonist. Fluo-4 fluorescence ratio; stronger effect = higher value. fluorescence ratio F(max-min)/F0 at 10 µM. hit rate 0.4% among 4,000;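 active = calcium fluorescence ratio, averaged over duplicates, at least 3 SD of the buffer-well ratio, meaning a nonspecific response in receptor-free cells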;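 also: untransfected parental HEK293 lacking MrgX1 used as counterscreen for MrgX1 allosteric activators; fluorescence change taken during the second addition on a kinetic imager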
# HEK293 Ca cntr2: calcium response in parental HEK293 cells, primary screen, counter-screen for MrgX1 agonist project, cell-based, Fluo-4 calcium flux, duplicate, agonist mode. Fluo-4 calcium fluorescence (FDSS); stronger effect = higher value. fluorescence ratio F(max-min)/F0 at 10 µM. shares compounds with MrgX1 antagonist. hit rate 8.7% among 4,000;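 active = calcium fluorescence ratio at least three times the spread of buffer wells, meaning a non-specific response in parental cells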
# Active calls of the source: *; i = inactive; / = no result shown.
SMILES,MrgX1 PAM,RGS4 block,MrgX1 ag,RGS4 pot,MrgX1 antagonist,MrgX1 antag conf,HEK293 Ca flux,HEK293 Ca counter,HEK293 Ca cntr2
COC(=O)[C@@]1(Cc2ccc(F)cc2)[C@H]2c3cc(C(=O)N(C)C)n(Cc4ccc(OC)c(OC)c4)c3C[C@H]2CN1C(=O)c1ccccc1,i,i,i,i,i,/,/,/,/
COc1ccccc1C(=O)Nc1cccc2nc(C)ccc12,i,i,i,i,i,/,/,/,/
CCCn1c(-c2ccc(F)cc2)n[nH]c1=S,i,i,i,i,i,/,/,/,/
O=C(COC(=O)Cc1c(Cl)cccc1Cl)NCCC1=CCCCC1,i,i,i,i,i,/,/,/,/
OC(CN1CCCCCC1)CN(c1ccccc1)c1ccccc1 (stereo not drawn),i,i,i,i,i,/,/,/,/
O=C(c1ccc2c(=O)n3c(nc2c1)CCCCC3)N1CCN(c2ccccc2)CC1,i,i,i,i,i,/,/,/,/
CC/C(=N/NC(=O)c1ccccc1O)c1c(C)[nH]n(-c2ccccc2)c1=O,i,i,i,i,i,/,/,/,/
O=C(NCCCN1CCOCC1)c1c(F)c(F)c(F)c(F)c1F,i,i,i,i,i,/,/,/,/
COc1ccc(Cl)cc1NS(=O)(=O)N1CCOCC1,i,i,i,i,-6.2*,i,i,i,i
O=C(c1ccncc1)c1ccc(N2CCN(C3CC(=O)N(Cc4ccccc4)C3=O)CC2)cc1 (stereo not drawn),i,i,i,i,i,/,/,/,/
CCOC(=O)c1c(C)[nH]c(C(=O)OCC(=O)Nc2sccc2C(N)=O)c1C,i,i,i,i,i,/,/,/,/
COc1ccc(N/C=C/c2nc(SC)nnc2C)cc1,i,i,i,i,i,/,/,/,/
O=C(NC1CCS(=O)(=O)C1)C12CC3CC(CC(C3)C1)C2 (stereo not drawn),i,i,i,i,-9.4*,i,i,i,i
COc1cc(-c2nnn(CC#N)n2)ccc1OCc1ccccc1,i,i,i,i,-4.7*,i,i,i,i
Cc1ccc(S(=O)(=O)NC(=O)c2ccccc2)cc1C(C)C,i,i,i,i,-8.1*,i,i,i,i
O=C1C(C=NCc2ccco2)=C(O)c2ccccc21,i,i,i,i,-8.6*,i,i,i,i
COc1ccccc1N1CCN(C2CCC(C)CC2)CC1 (stereo not drawn),i,i,i,i,i,/,/,/,/
O=C(Nc1ccccc1C(=O)N1CCCC1)C1CCN(c2ncccn2)CC1,i,i,i,i,-7.2*,i,i,i,i
Cc1ccc(C(NC(=O)c2ccccc2)C(Cl)(Cl)Cl)cc1 (stereo not drawn),i,i,i,i,i,/,/,/,/
COc1ccc(C2C=C(C)Nc3ncnn32)cc1 (stereo not drawn),i,i,i,i,i,/,/,/,/
Cc1ccc(OCC(=O)Nn2c(C)nc3ccccc3c2=O)c(C(C)C)c1,i,i,i,i,-11*,i,i,i,i
N#Cc1sc2nc(-c3ccccc3)cc(-c3ccco3)c2c1N,i,i,i,i,-10*,i,i,i,i
CCCOC(=O)c1cc(=O)[nH]c2ccccc12,i,i,i,i,-4.7*,i,i,i,i
CSc1ncccc1C(=O)Nc1nnc(C2CC2)s1,i,i,i,i,-4.6*,i,i,i,i
CCS(=O)(=O)c1nc(S(=O)(=O)c2ccc(Cl)cc2)c(NCCOC)s1,i,i,i,i,i,/,/,/,/
SMILES,MrgX1 PAM,RGS4 block,MrgX1 ag,RGS4 pot,MrgX1 antagonist,MrgX1 antag conf,HEK293 Ca flux,HEK293 Ca counter,HEK293 Ca cntr2
COc1ccc(Cc2ccc(OC)c(N)c2)cc1N,i,i,i,i,-5.5*,i,i,i,i
COCCn1nnnc1C(c1cccs1)N1CCN(c2nc3ccccc3s2)CC1 (stereo not drawn),i,i,i,i,i,/,/,/,/
CC1(c2ccc(OC(F)F)cc2)NC(=O)N(CC(=O)Nc2ccc3c(c2)OCO3)C1=O (stereo not drawn),i,i,i,i,-6.3*,i,i,i,i
Cc1ccc2nsnc2c1S(=O)(=O)N1CCN(Cc2ccc3c(c2)OCO3)CC1,i,i,i,i,-7.5*,i,i,i,i
Cc1cc(C(=O)NC(C)c2ccc3c(c2)OCO3)cs1 (stereo not drawn),i,i,i,i,-4.6*,i,i,i,i
COc1ccc(OC)c(-n2c(-c3ccccc3)n[nH]c2=S)c1,i,i,i,i,-5.2*,i,i,i,i
COc1ccc(N2CCN(C(=O)COC(=O)Cc3cccc(OC)c3)CC2)cc1,i,i,i,i,i,/,/,/,/
O=C(c1ccccc1)c1c(O)nc(-c2ccccc2)n(-c2ccccc2)c1=O,i,i,i,i,-8*,i,i,i,i
Cc1ccc(C(=O)NCCc2nnc3ccc(SCC(=O)Nc4c(C)cc(C)cc4C)nn23)cc1,i,i,i,i,-5.7*,i,i,i,i
O=C(CSc1ccc(-c2cccs2)nn1)NCCc1ccccc1,i,i,i,i,i,/,/,/,/
COc1cccc(C(=O)Nc2cccc(-c3nnc(-c4ccco4)o3)c2)c1,i,i,i,i,-5.5*,60%*,i,i,i
O=C(NCC1CCCO1)C(=O)N/N=C\c1ccc2c(c1)OCO2 (stereo not drawn),i,i,i,i,i,/,/,/,/
CCOc1ccc(C(=O)N2CCC3(CC2)NCCc2[nH]cnc23)cc1,i,i,i,i,i,/,/,/,/
